Bioassay records deposited in PubChem BioAssay by several laboratories.
Only some compounds are listed: those with a hit (about 6.4% of all), similar ones and a draw of the others.
H69AR growth 86K: blocks growth of human H69AR lung tumor cells. actives 6% (n = 85,000). AID 598. H69AR lung tumor viability, ATP luminescence, 72 h; active compounds read low. viability, % at 10 µM;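 active = viability at or below 40%; inactive = viability above 40%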;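 note: multidrug resistant small cell line overexpressing MRP-1 efflux transporter; 100% = mean luminescence of untreated control wells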
E coli WT exp: blocks growth of wild type E. coli BW25113. growth inhibition, % at 100 µM. OD600 absorbance. actives 0.15% (n = 98,000);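 active = growth inhibition above about 50% at one test dose, limit read from the data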;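 note: growth measured after 20 h incubation at 37 °C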
tolC growth inh: growth inhibitors of E. coli BW25113 tolC mutant; OD615; growth inhibition, % at 10 µM (by protocol); actives 2.2% (n = 65,000); AID 573;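 active = growth inhibition at or above a cutoff equal to the mean over every tested compound plus 3 SD, cut at about 60% in these data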;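 note: growth measured after 20 h incubation at 37 °C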
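test system = E. coli BW25113 ΔtolC::kan bacteria | medium = LB with kanamycin 50 µg/mL | signal = OD at 615 nm | schedule = 37 °C, 20 h exposure | evaluation = % inhibition of E. coli growth | compound dosing = one dose of 10 µM final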
Lung fibro prol: blocks proliferation of human lung fibroblasts; AID 719; LL 47 human lung fibroblast viability, ATP luminescence; active compounds read low; viability, % at 10 µM; actives 1.1% (n = 85,000);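 active = viability at or below 50% in the single dose screen; inactive = viability above 50%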;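 note: compound exposure lasted 72 h before the ATP readout; 100% = median luminescence of untreated cell-only wells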
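Material: human lung fibroblast line LL 47, low passage; Evaluation: viability percentage against median untreated-cell control; Buffer or medium: 15% FBS in IMEM; Incubation: 72 h compound exposure at 37 °C after overnight plating; Dosing: 0.1% DMSO in all compound wells; Measured by: CellTiter-Glo luminescence.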
HUVEC inhibit: blocks proliferation of human endothelial cells. HUVEC proliferation, CellTiter-Glo luminescence, 72 h; active compounds read low. AID 648. viability, % at 10 µM (by protocol). actives 1.1% (n = 86,000);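 active = viability at or below 30%; inactive = viability above 30%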;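 note: 100% = median luminescence of DMSO-only cell control wells on each plate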
Jurkat tox 60K: cytotoxic compounds reducing Jurkat cell viability; Jurkat E6.1 viability, ATP luminescence, 48 h; inhibition, % at 4 µM; actives 1.2% (n = 56,000);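 active = inhibition above the mean inhibition of all tested compounds plus 3 SD, cut at about 28% in these data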
Starred values were filed as active, the others as inactive; / = not tested or not shown; ! = repeats disagree.

SMILES	H69AR growth 86K	E coli WT exp	tolC growth inh	Lung fibro prol	HUVEC inhibit	Jurkat tox 60K
COc1cc(-c2nnc(-c3cc(OC)c(OC)c(OC)c3)o2)cc(OC)c1OC	78	/	/	99	79	/
Cc1c(C(=O)OCC2CCCO2)[nH]c2c1C(=O)CC(c1ccco1)C2 (centres undefined)	28*	-4	23	57	57	78*
Nc1ccc(Nc2ccccc2)c(Cl)c1	/	17	-13	/	/	4
O=C(O)c1ccc(Sc2nnc(-c3cccc(Br)c3)o2)c([N+](=O)[O-])c1	100	4	/	94	83	/
COc1ccc(C(=O)N(CN2CCCC2=O)c2nccs2)cc1OC	69	4	-5	102	96	-1
Nc1cc2c(cc1C(=O)c1ccccc1)OCCO2	72	7	/	95	88	/
CSc1nc(N)nc(SCC(=O)C(C)(C)C)c1C#N	68	2	/	92	82	/
O=C(Nc1nc(-c2ccccc2)ns1)c1cccs1	127	-4	64*	106	60	10
O=C(Nc1nnc(-c2ccccc2Cl)o1)c1nc2ccccc2s1	28*	-2	/	99	52	/
CCc1nc2sc3c(c2c(=O)n1NC(=O)CCl)CCCC3	12*	1	/	97	82	/
COc1ccc(Nc2nc(NCCO)nc(OC)n2)cc1	105	-4	/	91	86	/
Cc1cccc(N2CCN(C(=O)c3cn(C)c(=O)c4c3c3ccccc3n4C)CC2)c1C	31*	-1	83*	85	36	16
COc1cccc(/C=C/C(=O)c2ccc[nH]2)c1	19*	3	/	77	76	/
O=c1[nH]cc(COCc2ccccc2)c(=O)[nH]1	111	3	-13	100	84	-2
COc1ccccc1-n1c(SCC(=O)Nc2ccc(C)cc2)nc(O)cc1=O	120	2	/	101	89	/
CCCCOC(=O)Nc1nc2ccccc2s1	95	-6	/	101	96	/
O=C(Nc1nc2ccccc2n1CCN1CCOCC1)c1cn(-c2ccccc2)nc1-c1ccccc1	19*	-4	36	53	63	-3
O=C1c2oc3ccc(Cl)cc3c(=O)c2C(c2cccc(Br)c2)N1CCO (centres undefined)	26*	1	/	103	109	-5
CCOC(=O)c1ccc(NC(=O)CN2C(=O)CCC2=O)cc1	117	/	/	97	95	/
O=C(O)Cc1ccc(O)c(F)c1	96	/	/	99	101	/
Cc1ccc(OCc2nc(C#N)c(NCCCn3ccnc3)o2)cc1	100	1	-6	101	90	7
COc1ccc(Cn2cccc(NC(=O)Nc3cccc(C#N)c3)c2=O)cc1	67	-13	/	105	90	/
O=C(NCc1cccnc1)c1cccc2c1C(=O)N(Cc1cccnc1)C2	104	3	/	100	96	/
O=C(CSc1nnc2scc(-c3ccccc3)n12)Nc1ccc2c(c1)OCCO2	76	-11	59	89	85	2
COc1ccc(-c2nnc(SCC(=O)Nc3sc4c(c3C#N)CCCC4)n2-c2ccccc2)cc1	2.3*	/	/	27*	3.7*	/
SMILES	H69AR growth 86K	E coli WT exp	tolC growth inh	Lung fibro prol	HUVEC inhibit	Jurkat tox 60K
CSc1nc(N)nc(SCCS(=O)(=O)c2ccc(Cl)cc2)c1C#N	2.5*	-24	48	88	72	4
CC1(C)C(c2ccccc2)=[N+]([O-])CN1O	34*	-3	-6	/	96	10
COc1ccc(NC(=O)CSc2nnc(CNC(=O)COc3ccc(Cl)cc3)o2)c(OC)c1	107	-4	1	44*	93	2
CCOC(=O)C1Cc2cc3c(cc2C1=O)CC(C(=O)OCC)C3=O (centres undefined)	20*	-2	-5	103	110	2
CC(C)Cn1c(N)c(C(=O)NCC2CCCO2)c2nc3ccccc3nc21 (centres undefined)	36*	11	36	80	74	2
CC1(C)Cc2c(C#N)c(N3CCN(C(=O)c4ccco4)CC3)nc(-c3ccco3)c2CS1	/	-19	15	/	/	/
COc1ccc(-c2nc3oc4cc(OC)ccc4c(=O)c3c(=O)n2Cc2ccco2)cc1	3.8*	-14	95*	100	102	0
Cc1cc(C)nc(-n2nc(C)cc2NC(=O)CNC(C)c2ccccc2)n1 (centres undefined)	/	-1	/	/	/	/
O=C(c1cccc(COc2ccc(Cl)cc2Cl)c1)N1CCN(c2ccccn2)CC1	80	-37	86*	95	66	-2
CCOC(=O)c1ccccc1OCc1cc(/C=N/n2cncn2)ccc1OC	34*	-27	1	99	81	/
CN(CC(=O)NCc1ccco1)S(=O)(=O)c1cccc2cccnc12	89	-6	-3	93	106	-12
COc1ccc(CCn2c(-c3ccco3)nc3ccccc3c2=O)cc1OC	39*	4	11	105	68	9
Cc1nn(C)c(C)c1NC(=O)CCSc1nc(-c2ccco2)cc(C(F)(F)F)n1	/	3	10	/	/	4
COc1cc(C2=NOC(C(=O)NCc3ccco3)C2)cc(OC)c1OC (centres undefined)	25*	10	-8	62	59	73*
CC(C)SCCCCOc1ccc2ccccc2c1	/	8	/	/	/	/
COc1cccc(C(=O)Nc2nnc(-c3ccc(F)cc3)o2)c1	37*	/	16	91	56	2
O=C(O)c1cccnc1Nc1cccc(C(F)(F)F)c1	89	/	9	105	84	/
Cc1c(CN(C)C)c2c(n1Cc1ccccc1)C(=O)c1ccc(Br)cc1-2	5.5*	16	/	46*	22*	/
COc1cc(C(=O)NCCC(=O)NCc2ccc3c(c2)OCO3)cc(OC)c1OC	92	6	-20	104	98	-4
COc1cc(-c2nnc(SCc3c(F)cccc3Cl)o2)cc(OC)c1OC	101	-13	41	100	100	-2
CC(C)C(=O)c1cn(CC(=O)N2CCCc3ccccc32)c2ccccc12	36*	-1	/	96	77	/
CCN(CC)CCNc1nc2c(c(=O)[nH]c(=O)n2C)n1CC(O)COc1ccc(Cl)cc1Cl (centres undefined)	77	2	-7	92	83	2
c1ccc(-c2cnc(CSc3nnc4ccccn34)o2)cc1	93	7	3	105	98	-2
COc1c(N2CCN(C(=S)Nc3ccc(F)cc3)C(C)C2)c(F)cc2c(=O)c(C(=O)O)cn(C3CC3)c12 (centres undefined)	/	99*	/	/	/	/
COc1ccc(N2CCN(CCCNC(=O)c3cc4sccc4n3C)CC2)cc1	30*	-5	4	93	86	6
Cc1[nH]nc(-c2ccc(OCc3cnn(-c4ccccc4)c3)cc2O)c1Oc1ccccc1F	/	-8	/	/	/	/
CCNc1ccc2c(Cl)cc(=O)oc2c1	37*	7	-6	102	95	5
CC1=CC(=O)C=C(C)C1=NOS(=O)(=O)c1ccccc1	0.7*	-3	/	1.4*	1.1*	/
